Test results as given in ChEMBL document CHEMBL1138470, “Discovery and characterization of the N-phenyl-N'-naphthylurea class of p38 kinase inhibitors” (Bioorg Med Chem Lett, 2009).
Values belong to the compound of their own block, whether it stands above or below them. Activity calls are given as the source filed them. The rule behind the calls is not given here.

Legend:
[1] = biological target: T1, Mitogen-activated protein kinase 14 (Homo sapiens, UniProt Q16539)
THP-1 = assay: Inhibition of LPS-induced TNFalpha production in human THP1 cells; assay type: functional, cell-based
How it was run: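 LPS-stimulated TNFα release from THP-1 cells; IC50 values are means of 2–4 experiments, SD for n > 2 typically ±50% of the value.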

Blood = assay: Inhibition of LPS-induced TNFalpha production in human whole blood; assay type: functional, tissue-based
How it was run: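 LPS-stimulated TNFα production in whole blood from human donors; IC50 reported as geometric mean of 4–12 donor experiments, SD typically ±50% of the value.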

[2] = biological target: T1, Mitogen-activated protein kinase 14; assay: Binding affinity to p38alpha assessed as inhibition of ATF2 phosphorylation preincubated for 4 hrs
[3] = biological target: Mitogen-activated protein kinase 8 (Homo sapiens) (UniProt P45983); assay: Inhibition of […] at => 3 ug/mL
[4] = biological target: Tyrosine-protein kinase Lck (Homo sapiens) (UniProt P06239); assay: Inhibition of LCK at => 3 ug/mL
[5] = biological target: RAC-alpha serine/threonine-protein kinase (Homo sapiens, UniProt P31749); assay: Inhibition of PKBalpha/Akt1
[6] = biological target: Tyrosine-protein kinase TXK (Homo sapiens) (UniProt P42681); assay: Inhibition of TXK at => 3 ug/mL
[7] = Inhibition of IKK at => 3 ug/mL
[8] = Inhibition of VEGFR
[9] = biological target: Tyrosine-protein kinase SYK (Homo sapiens) (UniProt P43405); assay: Inhibition of SYK at => 3 ug/mL
[10] = biological target: Serine/threonine-protein kinase B-raf (Homo sapiens, UniProt P15056); assay: Inhibition of bRaf
[11] = biological target: Casein kinase I isoform alpha (Homo sapiens) (UniProt P48729); assay: Inhibition of CK1 at => 3 ug/mL
[12] = biological target: RAF proto-oncogene serine/threonine-protein kinase (Homo sapiens, UniProt P04049); assay: Inhibition of craf
[13] = Inhibition of pp60src
[14] = biological target: Dual specificity mitogen-activated protein kinase kinase 1 (Homo sapiens) (UniProt Q02750); assay: Inhibition of MKK1 at => 3 ug/mL
[15] = biological target: Glycogen synthase kinase-3 beta (Homo sapiens) (UniProt P49841); assay: Inhibition of GSK3-beta at => 3 ug/mL
[16] = Inhibition of ERK at => 3 ug/mL
[17] = biological target: MAP kinase-activated protein kinase 5 (Homo sapiens) (UniProt Q8IW41); assay: Inhibition of PRAK at => 3 ug/mL
[18] = biological target: Insulin-like growth factor 1 receptor (Homo sapiens) (UniProt P08069); assay: Inhibition of IGF1R at => 3 ug/mL
[19] = biological target: Tyrosine-protein kinase Lyn (Homo sapiens, UniProt P07948); assay: Inhibition of Lyn
[20] = biological target: 3-phosphoinositide-dependent protein kinase 1 (Homo sapiens) (UniProt O15530); assay: Inhibition of PDK1 at => 3 ug/mL
[21] = biological target: Tyrosine-protein kinase JAK3 (Homo sapiens) (UniProt P52333); assay: Inhibition of JAK3 at => 3 ug/mL
[22] = biological target: Rho-associated protein kinase 2 (Homo sapiens) (UniProt O75116); assay: Inhibition of ROCK2 at => 3 ug/mL
[23] = Inhibition of PKA at => […] ug/mL
[24] = biological target: Ribosomal protein S6 kinase beta-1 (Homo sapiens) (UniProt P23443); assay: Inhibition of S6K1 at => 3 ug/mL
[25] = biological target: Cyclin-dependent kinase 1 (Homo sapiens) (UniProt P06493); assay: Inhibition of CDK1 at => 3 ug/mL
[26] = biological target: Serine/threonine-protein kinase Sgk1 (Homo sapiens) (UniProt O00141); assay: Inhibition of SGK at => 3 ug/mL
[27] = biological target: Focal adhesion kinase 1 (Homo sapiens) (UniProt Q05397); assay: Inhibition of PTK2 at => 3 ug/mL
[28] = biological target: Tyrosine-protein kinase CSK (Homo sapiens) (UniProt P41240); assay: Inhibition of CSK at 3 uM
[29] = Inhibition of PHK1 at => 3 ug/mL
[30] = biological target: Hepatocyte growth factor receptor (Homo sapiens) (UniProt P08581); assay: Inhibition of HGFR at => 3 ug/mL
[31] = biological target: MAP kinase-activated protein kinase 2 (Homo sapiens) (UniProt P49137); assay: Inhibition of MAPKAPK2 at => […] ug/mL
[32] = Inhibition of CK2 at => 3 ug/mL
[33] = biological target: Tyrosine-protein kinase BTK (Homo sapiens) (UniProt Q06187); assay: Inhibition of BTK at => 3 ug/mL
[34] = Inhibition of PI3K at => 3 ug/mL
[35] = Inhibition of FGFR
[36] = biological target: Mitogen-activated protein kinase 9 (Homo sapiens, UniProt P45984); assay: Inhibition of JNK2alpha2 by exchange curve binding kinetic analysis
[37] = biological target: Ribosomal protein S6 kinase alpha-3 (Homo sapiens) (UniProt P51812); assay: Inhibition of RSK2 at => 3 ug/mL
[38] = biological target: Tyrosine-protein kinase ABL1 (Homo sapiens, UniProt P00519); assay: Inhibition of Abl
[39] = biological target: Dual specificity tyrosine-phosphorylation-regulated kinase 1A (Homo sapiens) (UniProt Q13627); assay: Inhibition of DYRK1A at => 3 ug/mL
[40] = biological target: Protein kinase C alpha type (Homo sapiens) (UniProt P17252); assay: Inhibition of PKCalpha at => 3 ug/mL
[41] = biological target: Epidermal growth factor receptor (Homo sapiens, UniProt P00533); assay: Inhibition of EGFR
[42] = biological target: Mitogen-activated protein kinase kinase kinase 14 (Homo sapiens) (UniProt Q99558); assay: Inhibition of NIK at => 3 ug/mL
Ephrin type-A receptor 2 = Ephrin type-A receptor 2 (Homo sapiens, UniProt P29317); assay: Inhibition of ECK
Mus musculus = assay: Inhibition of LPS-induced endotoxemia in mouse assessed as inhibition of TNFalpha production at 3 mg/kg, po; assay type: functional
How it was run: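 Mouse LPS-induced endotoxemia model; compound given orally at 3 mg/kg, and TNFα production is measured and expressed as percent inhibition.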

[43] = biological target: Ribosomal protein S6 kinase alpha-3 (Homo sapiens) (UniProt P51812); assay: Inhibition of MAPKAPK1B at => […] ug/mL
[44] = biological target: Insulin receptor (Homo sapiens) (UniProt P06213); assay: Inhibition of IR at => 3 ug/mL
Ephrin type-A receptor 3 = Ephrin type-A receptor 3 (Homo sapiens, UniProt P29320); assay: Inhibition of HEK
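For Tm in this document: thermal denaturation measurement of the p38alpha–inhibitor complex, reporting its melting point as a readout of binding.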

T1 sequence (Q16539 whole entry): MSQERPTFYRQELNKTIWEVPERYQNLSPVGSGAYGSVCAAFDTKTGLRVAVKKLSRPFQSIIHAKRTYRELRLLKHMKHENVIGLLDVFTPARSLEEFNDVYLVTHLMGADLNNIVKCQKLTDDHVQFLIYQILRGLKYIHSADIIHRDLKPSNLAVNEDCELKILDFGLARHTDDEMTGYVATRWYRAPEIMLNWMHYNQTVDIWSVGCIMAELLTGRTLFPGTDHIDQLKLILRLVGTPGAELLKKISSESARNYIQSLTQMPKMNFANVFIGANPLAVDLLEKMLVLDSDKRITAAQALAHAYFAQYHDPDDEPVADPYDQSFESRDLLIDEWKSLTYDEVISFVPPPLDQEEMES
Chain of Ribosomal protein S6 kinase alpha-3 (Homo sapiens) (P51812 whole entry): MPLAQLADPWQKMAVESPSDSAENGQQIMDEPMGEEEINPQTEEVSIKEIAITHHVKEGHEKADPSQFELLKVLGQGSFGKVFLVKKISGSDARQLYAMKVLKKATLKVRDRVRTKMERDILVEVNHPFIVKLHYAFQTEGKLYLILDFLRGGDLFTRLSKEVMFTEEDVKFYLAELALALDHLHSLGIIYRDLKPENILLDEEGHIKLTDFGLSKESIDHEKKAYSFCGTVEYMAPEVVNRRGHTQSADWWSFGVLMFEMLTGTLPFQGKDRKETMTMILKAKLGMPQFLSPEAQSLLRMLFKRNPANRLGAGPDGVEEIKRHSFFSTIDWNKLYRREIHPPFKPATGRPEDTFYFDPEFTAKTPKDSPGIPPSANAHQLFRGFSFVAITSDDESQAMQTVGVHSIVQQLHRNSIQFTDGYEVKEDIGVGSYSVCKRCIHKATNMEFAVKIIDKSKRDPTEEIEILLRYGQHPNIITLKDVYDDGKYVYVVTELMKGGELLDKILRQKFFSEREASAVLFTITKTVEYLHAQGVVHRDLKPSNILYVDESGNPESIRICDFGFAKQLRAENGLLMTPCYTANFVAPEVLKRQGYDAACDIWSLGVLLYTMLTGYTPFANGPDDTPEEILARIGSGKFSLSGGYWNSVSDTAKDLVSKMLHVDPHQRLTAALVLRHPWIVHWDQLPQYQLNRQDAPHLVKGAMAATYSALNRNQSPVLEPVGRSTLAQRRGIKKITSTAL
Chain of Cyclin-dependent kinase 1 (Homo sapiens) (P06493 whole entry, looked up): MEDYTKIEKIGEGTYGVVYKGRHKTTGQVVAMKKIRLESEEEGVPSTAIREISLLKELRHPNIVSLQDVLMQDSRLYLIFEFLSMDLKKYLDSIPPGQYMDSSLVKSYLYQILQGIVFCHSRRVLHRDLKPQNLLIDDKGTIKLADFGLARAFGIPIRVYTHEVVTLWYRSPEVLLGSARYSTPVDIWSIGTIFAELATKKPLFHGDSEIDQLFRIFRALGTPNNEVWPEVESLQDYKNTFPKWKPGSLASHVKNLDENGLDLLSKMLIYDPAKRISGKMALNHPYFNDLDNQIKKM
Chain of Tyrosine-protein kinase TXK (Homo sapiens) (P42681 whole entry): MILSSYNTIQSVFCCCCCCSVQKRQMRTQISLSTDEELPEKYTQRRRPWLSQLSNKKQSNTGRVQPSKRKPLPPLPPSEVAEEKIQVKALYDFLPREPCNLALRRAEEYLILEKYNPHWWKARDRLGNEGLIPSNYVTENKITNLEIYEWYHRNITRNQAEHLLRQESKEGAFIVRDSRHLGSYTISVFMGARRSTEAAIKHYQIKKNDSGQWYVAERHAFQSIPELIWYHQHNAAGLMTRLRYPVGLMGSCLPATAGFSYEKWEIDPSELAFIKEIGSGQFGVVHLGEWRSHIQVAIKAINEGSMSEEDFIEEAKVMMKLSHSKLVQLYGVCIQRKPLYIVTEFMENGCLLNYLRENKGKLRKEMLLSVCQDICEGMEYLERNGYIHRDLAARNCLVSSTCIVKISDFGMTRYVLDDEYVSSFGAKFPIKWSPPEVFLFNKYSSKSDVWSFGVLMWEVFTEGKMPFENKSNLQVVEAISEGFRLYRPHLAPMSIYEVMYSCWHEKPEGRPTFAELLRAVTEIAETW
Chain of Mitogen-activated protein kinase 9 (P45984 whole entry): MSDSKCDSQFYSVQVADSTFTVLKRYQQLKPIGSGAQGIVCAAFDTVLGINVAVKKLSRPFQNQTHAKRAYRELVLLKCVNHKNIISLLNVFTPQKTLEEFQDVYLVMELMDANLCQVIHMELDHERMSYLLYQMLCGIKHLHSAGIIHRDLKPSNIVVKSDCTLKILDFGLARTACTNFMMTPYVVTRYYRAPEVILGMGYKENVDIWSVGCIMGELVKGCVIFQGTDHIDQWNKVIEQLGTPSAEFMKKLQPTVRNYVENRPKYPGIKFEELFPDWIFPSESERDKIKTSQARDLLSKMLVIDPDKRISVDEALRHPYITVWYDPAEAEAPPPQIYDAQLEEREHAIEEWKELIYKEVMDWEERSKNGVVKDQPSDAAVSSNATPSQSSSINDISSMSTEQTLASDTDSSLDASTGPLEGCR
Chain of Ephrin type-A receptor 2 (P29317 whole entry): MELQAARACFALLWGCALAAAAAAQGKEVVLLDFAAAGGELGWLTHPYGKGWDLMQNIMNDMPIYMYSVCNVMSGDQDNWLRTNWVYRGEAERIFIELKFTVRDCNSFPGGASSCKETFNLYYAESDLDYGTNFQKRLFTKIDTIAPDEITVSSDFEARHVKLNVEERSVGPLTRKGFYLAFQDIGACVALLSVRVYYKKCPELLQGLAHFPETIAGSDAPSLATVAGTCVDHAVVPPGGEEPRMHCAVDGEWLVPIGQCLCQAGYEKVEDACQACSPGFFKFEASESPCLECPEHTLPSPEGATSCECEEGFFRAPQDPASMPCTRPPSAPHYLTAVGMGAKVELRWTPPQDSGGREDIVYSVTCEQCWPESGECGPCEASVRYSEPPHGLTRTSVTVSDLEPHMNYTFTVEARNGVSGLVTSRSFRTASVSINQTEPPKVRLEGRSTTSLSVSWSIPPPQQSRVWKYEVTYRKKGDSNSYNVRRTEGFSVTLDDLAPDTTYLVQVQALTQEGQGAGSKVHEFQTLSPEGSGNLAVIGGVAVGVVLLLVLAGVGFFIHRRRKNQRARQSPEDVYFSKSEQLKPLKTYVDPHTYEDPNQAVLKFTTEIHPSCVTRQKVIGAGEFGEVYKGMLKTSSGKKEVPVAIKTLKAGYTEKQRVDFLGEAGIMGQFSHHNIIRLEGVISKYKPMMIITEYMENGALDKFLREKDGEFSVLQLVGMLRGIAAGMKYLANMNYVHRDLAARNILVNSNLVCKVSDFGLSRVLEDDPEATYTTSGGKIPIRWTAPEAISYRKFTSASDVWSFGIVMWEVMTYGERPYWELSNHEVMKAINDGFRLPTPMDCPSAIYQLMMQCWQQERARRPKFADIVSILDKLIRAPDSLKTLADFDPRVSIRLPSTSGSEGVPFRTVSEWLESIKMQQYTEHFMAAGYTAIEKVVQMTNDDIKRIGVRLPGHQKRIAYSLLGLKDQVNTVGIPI
Chain of Serine/threonine-protein kinase Sgk1 (Homo sapiens) (O00141 whole entry): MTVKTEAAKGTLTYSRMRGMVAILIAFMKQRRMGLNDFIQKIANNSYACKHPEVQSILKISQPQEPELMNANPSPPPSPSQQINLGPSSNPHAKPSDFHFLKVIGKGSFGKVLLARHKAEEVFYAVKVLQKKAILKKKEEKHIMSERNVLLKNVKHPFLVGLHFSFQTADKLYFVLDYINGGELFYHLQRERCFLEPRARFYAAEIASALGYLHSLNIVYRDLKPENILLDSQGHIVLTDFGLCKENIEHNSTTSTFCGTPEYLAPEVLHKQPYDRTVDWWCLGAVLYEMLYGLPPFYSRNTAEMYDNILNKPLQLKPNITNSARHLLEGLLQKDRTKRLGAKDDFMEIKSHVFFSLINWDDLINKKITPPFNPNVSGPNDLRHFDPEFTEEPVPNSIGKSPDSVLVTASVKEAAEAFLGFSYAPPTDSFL
Chain of Tyrosine-protein kinase Lck (Homo sapiens) (P06239 2-509 limits assumed): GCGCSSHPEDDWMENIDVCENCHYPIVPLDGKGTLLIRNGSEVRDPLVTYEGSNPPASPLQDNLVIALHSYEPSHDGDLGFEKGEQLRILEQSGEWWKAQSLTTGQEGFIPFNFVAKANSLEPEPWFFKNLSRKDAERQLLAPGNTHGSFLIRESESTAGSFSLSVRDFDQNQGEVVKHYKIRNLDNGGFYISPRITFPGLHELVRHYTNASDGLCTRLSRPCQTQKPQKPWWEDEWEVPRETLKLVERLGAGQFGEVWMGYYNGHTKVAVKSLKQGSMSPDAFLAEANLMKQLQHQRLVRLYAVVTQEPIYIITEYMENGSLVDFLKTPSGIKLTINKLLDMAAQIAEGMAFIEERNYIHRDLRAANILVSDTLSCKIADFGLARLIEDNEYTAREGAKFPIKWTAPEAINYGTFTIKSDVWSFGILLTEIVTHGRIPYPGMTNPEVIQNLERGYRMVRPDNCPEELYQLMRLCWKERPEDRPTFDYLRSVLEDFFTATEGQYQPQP
Chain of 3-phosphoinositide-dependent protein kinase 1 (Homo sapiens) (O15530 whole entry, looked up): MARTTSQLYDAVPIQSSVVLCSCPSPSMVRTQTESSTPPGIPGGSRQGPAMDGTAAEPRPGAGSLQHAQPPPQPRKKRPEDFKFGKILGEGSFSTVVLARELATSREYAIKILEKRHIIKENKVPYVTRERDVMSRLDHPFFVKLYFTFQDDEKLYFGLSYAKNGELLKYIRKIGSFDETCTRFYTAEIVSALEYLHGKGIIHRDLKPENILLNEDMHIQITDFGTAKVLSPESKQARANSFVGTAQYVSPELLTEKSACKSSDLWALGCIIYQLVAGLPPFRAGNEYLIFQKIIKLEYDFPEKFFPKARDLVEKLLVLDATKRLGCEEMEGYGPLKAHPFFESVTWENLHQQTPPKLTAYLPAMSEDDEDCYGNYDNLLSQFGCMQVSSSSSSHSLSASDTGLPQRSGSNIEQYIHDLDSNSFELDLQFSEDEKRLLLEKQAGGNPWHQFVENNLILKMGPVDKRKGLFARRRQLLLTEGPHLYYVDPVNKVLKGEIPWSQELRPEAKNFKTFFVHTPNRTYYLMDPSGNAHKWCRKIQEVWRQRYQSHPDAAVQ

Structure (SMILES): COc1c(NC(=O)Nc2cccc3ccccc23)cc(C(C)(C)C)cc1NS(C)(=O)=O
Tm [1]: 56.3 °C
IC50 [2]: 79 nM

Structure (SMILES): COc1c(NC(=O)Nc2ccc(-c3ccc(CN4CCOCC4)nc3)c3ccccc23)cc(C(C)(C)C)cc1C(=O)N(C)C
Tm [1]: 56.2 °C
IC50 (THP-1): 12 nM
IC50 (Blood): 97 nM

Structure (SMILES): COc1c(NC(=O)c2cc3ccccc3s2)cc(C(C)(C)C)cc1NS(C)(=O)=O
Tm [1]: 51.4 °C
IC50 [2]: 2700 nM

Structure (SMILES): Cn1nc(C(C)(C)C)cc1NC(=O)Nc1ccc(OCCN2CCOCC2)c2ccccc12
Tm [1]: 54.5 °C
IC50 (THP-1): 140 nM
IC50 (Blood): 10000 nM

Structure (SMILES): COc1ccc(C(C)(C)C)cc1NC(=O)c1cc2ccccc2o1
Tm [1]: 46.2 °C
IC50 [2]: > 10000 nM

Structure (SMILES): CNC(=O)c1cc(C(C)(C)C)cc(NC(=O)Nc2ccc(-c3ccc(CN4CCOCC4)nc3)c3ccccc23)c1OC
Tm [1]: 65.6 °C
IC50 (THP-1): 10 nM
IC50 (Blood): 97 nM

Structure (SMILES): Cn1nc(C(C)(C)C)cc1NC(=O)Nc1ccc(-c2ccc(CN3CCOCC3)nc2)c2ccccc12
Tm [1]: 57.9 °C
IC50 (THP-1): 29 nM
IC50 (Blood): 230 nM

The next lines start with results.

Tm [1]: 56.7 °C
IC50 (THP-1): 12 nM
IC50 (Blood): 110 nM
Structure (SMILES): COc1c(NC(N)=O)cc(C(C)(C)C)cc1NC(=O)Nc1ccc(-c2ccc(CN3CCOCC3)nc2)c2ccccc12

Tm [1]: 64.9 °C
IC50 (THP-1): 15 nM
IC50 (Blood): 120 nM
Structure (SMILES): COc1c(NC(=O)Nc2ccc(-c3ccc(CN4CCOCC4)nc3)c3ccccc23)cc(C(C)(C)C)cc1N(C)C(C)=O

Activity [3]: inactive
Activity [4]: inactive
IC50 [5]: 6400 nM
Activity [6]: inactive
Activity [7]: inactive
Tm [1]: 63.3 °C
IC50 [8]: 3000 nM
Activity [9]: inactive
IC50 [10]: 7200 nM
Activity [11]: inactive
IC50 [12]: 880 nM
IC50 [13]: 8200 nM
Activity [14]: inactive
Activity [15]: inactive
Activity [16]: inactive
Activity [17]: inactive
Activity [18]: inactive
IC50 [19]: 2400 nM
Activity [20]: inactive
Activity [21]: inactive
Activity [22]: inactive
IC50 (THP-1): 10 nM
Activity [23]: inactive
Activity [24]: inactive
Activity [25]: inactive
Activity [26]: inactive
Activity [27]: inactive
inhibition [28]: 62%
Activity [29]: inactive
Activity [30]: inactive
Activity [31]: inactive
Activity [32]: inactive
Activity [33]: inactive
IC50 (Blood): 46 nM
Activity [34]: inactive
IC50 [35]: 7700 nM
IC50 [36]: 3 nM
Activity [37]: inactive
IC50 [38]: 480 nM
Activity [39]: inactive
Activity [40]: inactive
IC50 [41]: 5400 nM
Activity [42]: inactive
IC50 (Ephrin type-A receptor 2): 5200 nM
Activity [43]: inactive
Activity [44]: inactive
IC50 (Ephrin type-A receptor 3): 3200 nM
Structure (SMILES): COc1c(NC(=O)Nc2ccc(-c3ccc(CN4CCOCC4)nc3)c3ccccc23)cc(C(C)(C)C)cc1NS(C)(=O)=O
inhibition in vivo at 3 mg/kg (Mus musculus): 57%

Tm [1]: 56.6 °C
IC50 (THP-1): 29 nM
IC50 (Blood): 350 nM
Structure (SMILES): Cc1ncc(-c2ccc(C(C)(C)C)cc2NC(=O)Nc2ccc(-c3ccc(CN4CCOCC4)nc3)c3ccccc23)cn1

Tm [1]: 52.3 °C
IC50 (THP-1): 76 nM
Structure (SMILES): Cc1ccc(C(C)C)cc1NC(=O)Nc1ccc(-c2ccc(CN3CCOCC3)nc2)c2ccccc12

Tm [1]: 50.3 °C
IC50 [2]: 3900 nM
Structure (SMILES): COc1ccc(C(C)(C)C)cc1NC(=O)Nc1cccc2ccccc12
